From PMC2796117 (Bioorganic & medicinal chemistry letters, 2009)

How the values were obtained:
[1] = tested on: Gli activity (Shh pathway) in Shh-LIGHT2 cell line; test: Shh-LIGHT2 Gli-luciferase reporter assay; type: cell-based; settings: for Gli repression / activity in Shh-LIGHT2 (in words): Shh-LIGHT2 cell line, concentrations ranging from 3.9 µM to 125 µM where stated
Outline: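 Shh-LIGHT2 Gli-reporter cells stimulated with ShhN-conditioned DMEM containing 0.5% (v/v) calf serum, then exposed to test compound over a concentration series (3.9 to 125 µM where stated). Gli activity read by Bright Glo luciferase, and cytotoxicity by Cell Titer Glo. EC50 approximated from concentration curves. % ECmax is inhibition relative to cyclopamine's ECmax, or for cytotoxic compounds relative to the highest effective non-cytotoxic concentration.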

Shh signaling = settings: cell lines, human primary keratinocytes, synthetic model of human skin; cited from earlier work
ShhN = ShhN (Homo sapiens, UniProt Q15465); test: Surface plasmon resonance; type: binding
Outline: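 Purified Sonic Hedgehog N-terminal peptide (ShhN) probed by surface plasmon resonance with test compound in PBS containing 5% (v/v) DMSO. Sensorgrams background-subtracted against DMSO. Binding expressed as KD in µM, with off-rates compared from the binding curves.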

Shh-LIGHT2 cells = test: Cytotoxicity by Cell Titer Glo; type: cell-based; settings: for Cytotoxicity: Shh-LIGHT2 cells, cytotoxic above the stated concentration; for cytotoxicity (in words): any concentration
Outline: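 Cell Titer Glo luminescence in Shh-LIGHT2 Gli-reporter cells. Values are approximations read from concentration curves. Where compounds are cytotoxic, the Gli % ECmax is taken at the highest effective non-cytotoxic concentration.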

Sequence of ShhN (Q15465 24-197 limits assumed, species assumed): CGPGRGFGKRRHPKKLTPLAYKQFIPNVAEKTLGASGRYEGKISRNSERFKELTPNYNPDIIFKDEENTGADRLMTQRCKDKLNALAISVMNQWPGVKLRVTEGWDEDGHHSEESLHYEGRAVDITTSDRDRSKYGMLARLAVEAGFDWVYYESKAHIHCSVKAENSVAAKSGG

Row | apparent off-rate (ShhN; SPR, compared with the (2S, 6R) 13-membered homolog) | Structure (SMILES) | Gli repression / activity in Shh-LIGHT2 (in words) [1] | % ECmax (footnote e) ([1]; taken relative to mock treatment (reporter values comparable to 6µM cyclopamine), cytotoxic compounds: highest effective non-cytotoxic concentration) [% ^e] | effect on Shh signaling (Shh signaling) | Binding / affinity for ShhN by SPR (in words) (ShhN; purified ShhN, PBS buffer with 5% (v/v) DMSO) | Cytotoxicity (Shh-LIGHT2 cells) | cytotoxicity (in words) (Shh-LIGHT2 cells)
1 | significantly longer | O=C(C[C@@H]1C/C=C/CCC(=O)O[C@H](c2ccccc2)CNC1=O)NCc1ccc(Cl)cc1 [(0, R, S) (2), robotnikinin] | strong concentration-dependent Gli repression | 91 | blocks Shh signaling | bound purified ShhN in a stoichiometric manner | none | neither compound displayed differences in cytotoxicity at any concentration
2 |  | O=C(C[C@H]1C/C=C/CCCC(=O)O[C@@H](c2ccccc2)CNC1=O)NCc1ccc(Cl)cc1 [(1, S, R) (3)] | Gli suppression was ablated |  |  |  | none | neither compound displayed differences in cytotoxicity at any concentration
